Data set [1] has as its target T1, Sodium/glucose cotransporter 2 (Homo sapiens, UniProt P31639).
T1 sequence (P31639 whole entry): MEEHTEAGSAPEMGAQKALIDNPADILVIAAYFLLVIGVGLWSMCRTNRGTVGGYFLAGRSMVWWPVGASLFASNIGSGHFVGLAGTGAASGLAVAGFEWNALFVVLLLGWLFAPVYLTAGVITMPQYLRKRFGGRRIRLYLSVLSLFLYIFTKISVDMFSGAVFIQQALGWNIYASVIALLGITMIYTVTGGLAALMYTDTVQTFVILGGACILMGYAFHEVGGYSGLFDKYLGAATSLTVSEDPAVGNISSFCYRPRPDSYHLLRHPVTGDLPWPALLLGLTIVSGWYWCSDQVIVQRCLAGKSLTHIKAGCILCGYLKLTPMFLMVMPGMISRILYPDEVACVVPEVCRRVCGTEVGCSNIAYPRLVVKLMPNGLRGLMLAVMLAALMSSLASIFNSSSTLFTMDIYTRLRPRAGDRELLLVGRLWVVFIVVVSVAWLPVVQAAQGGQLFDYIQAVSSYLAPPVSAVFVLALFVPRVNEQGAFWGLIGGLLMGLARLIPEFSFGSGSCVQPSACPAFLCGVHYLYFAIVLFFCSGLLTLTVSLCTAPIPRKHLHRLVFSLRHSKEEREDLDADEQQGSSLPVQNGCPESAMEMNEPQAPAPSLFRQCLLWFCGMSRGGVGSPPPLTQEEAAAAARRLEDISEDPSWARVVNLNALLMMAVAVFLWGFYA
The experiment in a line: Inhibition of human SGLT2 expressed in CHO cells assessed as [14C]-methyl-alpha-D-glucopyranoside accumulation. Format: cell-based.

For data set [2], the species on record is Homo sapiens. Nature of the data set: Selectivity ratio of IC50 for human SGLT1 to IC50 for human SGLT2.
In data set [3] the test system is Mus musculus. The experiment in a line: Antihyperglycemic activity in KK/Ay type-2 diabetic mouse model assessed as reduction of blood glucose level at 3 mg/kg, po measured for 8 hrs relative to vehicle-treated control. Format: functional. The arrangement: scale not given: the % may be the effect or the level left. Put shortly:
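KK/Ay mice in the fed condition were given a single oral dose (0.1–3 mg/kg). Blood glucose was followed over time, and suppression of glucose AUC was calculated relative to vehicle. Mean ± SEM, 6 animals per group.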

For data set [4], the system named is Mus musculus. The experiment in a line: Antihyperglycemic activity in KK/Ay type-2 diabetic mouse model assessed as increase in urinary glucose excretion at => 0.3 mg/kg, po measured over 12 hrs. Format: functional, organism-based. Set-up: dose 0.3 mg/kg. The conditions noted are these: Urine.
Data set [5] relates to Mus musculus. The experiment in a line: Antihyperglycemic activity in po dosed KK/Ay type-2 diabetic mouse model assessed as increase in urinary glucose excretion measured over 24 hrs. Format: functional, organism-based. The conditions noted are these: Urine.
A short description of data set [6]: Oral bioavailability in Sprague-Dawley rat at 3 mg/kg. Format: ADME, organism-based. The conditions noted are these: in vivo. Put shortly: (§1)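 Male Sprague–Dawley rats, bought at 5–7 weeks of age. A single 1.0 mg/kg intravenous dose or a single 3 mg/kg oral dose was given. Plasma pharmacokinetic parameters were derived: T1/2, CLtot, Vdss, Cmax, Tmax, AUC(0–inf) and oral bioavailability F.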

Data set [7] in a line: Ratio of drug level in kidney to plasma in Sprague-Dawley rat at 1 mg/kg, iv and 3 mg/kg, po. Format: ADME, organism-based. The gist of the method:
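Male Sprague–Dawley rats received a single 1.0 mg/kg iv or a single 3 mg/kg oral dose. Drug concentration in kidney was compared with that in plasma.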

Data set [8] is described as follows: AUC (0 to infinity) in Sprague-Dawley rat at 1 mg/kg, iv. The conditions noted are these: plasma. Format: ADME, organism-based. Set-up: time infinity, dose 1 mg/kg, route intravenous. The gist of the method: as §1
Data set [9] is described as follows: Cmax in Sprague-Dawley rat at 3 mg/kg, po. Format: ADME, organism-based. Set-up: dose 3 mg/kg, route oral. The conditions noted are these: in vivo. The gist of the method: as §1
The nature of data set [10]: Tmax in Sprague-Dawley rat at 3 mg/kg, po. Format: ADME, organism-based. Set-up: dose 3 mg/kg, route oral. As to conditions: in vivo. The gist of the method: as §1
The subject of data set [11] is Rattus norvegicus. Nature of the data set: Volume of distribution at steady state in Sprague-Dawley rat at 1 mg/kg, iv. Format: ADME, organism-based. Set-up: dose 1 mg/kg, route intravenous. The conditions noted are these: in vivo. Put shortly: as §1
The nature of data set [12]: Half life in Sprague-Dawley rat at 1 mg/kg, iv. Format: ADME, organism-based. The arrangement: dose 1 mg/kg, route intravenous. As to conditions: in vivo. Put shortly: as §1
A short description of data set [13]: Half life in Sprague-Dawley rat at 3 mg/kg, po. Format: ADME, organism-based. Set-up: dose 3 mg/kg, route oral. The conditions noted are these: in vivo. The gist of the method: as §1
The subject of data set [14] is Rattus norvegicus. Nature of the data set: Antihyperglycemic activity in streptozotocin-induced type-1 diabetes mellitus rat model assessed as reduction of blood glucose level at 0.1 to 3 mg/kg, po measured for 8 hrs.

Active and inactive are the calls of the source. The calls are words filed in the database; no cut-off is given here.

Regarding `OC[C@H]1O[C@@H](c2cc(Cc3cc4cccccc-4c3)ccc2F)[C@H](O)[C@@H](O)[C@@H]1O`, the IC50 (usually the concentration at which inhibition is half-maximal) in data set [1] was 39 nM. In addition, the Ratio IC50 in [2] came out at 123.

Consider `OC[C@H]1O[C@@H](c2cccc(Cc3cc4cccccc-4c3Cc3ccccc3)c2)[C@H](O)[C@@H](O)[C@@H]1O`, for which the 50% inhibitory concentration (IC50) in data set [1] was found to be 970 nM. Also, the Ratio IC50 in data set [2] was more than 10.

Consider `OC[C@H]1O[C@@H](c2ccc(F)c(Cc3cc4cccccc-4c3)c2)[C@H](O)[C@@H](O)[C@@H]1O`, for which the half-maximal inhibitory concentration (IC50) in data set [1] came out at 14 nM. In addition, the Ratio IC50 in data set [2] came to 610.

As for `COc1ccc([C@@H]2O[C@H](CO)[C@@H](O)[C@H](O)[C@H]2O)cc1Cc1cc2cccccc-2c1`, the IC50 in data set [1] worked out at 17 nM. Further, the Ratio IC50 in data set [2] turned out to be 35.

As for `COc1ccc(Cc2cc3cccccc-3c2)cc1[C@@H]1O[C@H](CO)[C@@H](O)[C@H](O)[C@H]1O`, the Ratio IC50 in [2] stood at 2100.

As for `OC[C@H]1O[C@@H](c2cc(Cc3cc4cccccc-4c3)ccc2O)[C@H](O)[C@@H](O)[C@@H]1O` [YM-543 FREE ACID], the Activity was 56% in data set [3] and “Dose-dependent effect” in data set [5]. In addition, the outcome in [4] and in data set [14] was Active. Also, in data set [6], the bioavailability (as a rule, the share of a dose that reaches the circulation, judged against a reference dose that is usually intravenous) amounted to 29%. For the same compound, the Kp (usually the ratio of the level in a tissue or fluid to that in plasma or blood) in data set [7] was 23. In addition, the area under the curve AUC(0-inf) – broadly, total exposure, with the tail of the curve extrapolated – in data set [8] is 403 ng·h/mL. The concentration in [9] peaked (Cmax) at 101 ng/mL. For the same compound, the Tmax (usually the time from dosing to the highest level) in data set [10] was 30 min. Further, the Vdss (in general, the apparent volume that relates the amount in the body to the concentration in plasma or blood) in data set [11] came out at 3.36 L/kg. Also, the results for the half-life in data set [12] and in data set [13] were 54 min and 78 min, respectively. For the same compound, the Ratio IC50 in data set [2] was 280.

In the case of `OC[C@H]1O[C@@H](c2cccc(Cc3cc4cccccc-4c3)c2)[C@H](O)[C@@H](O)[C@@H]1O`, the Ratio IC50 in [2] came to 590.

Turning to `OC[C@H]1O[C@@H](c2ccc(Cl)c(Cc3cc4cccccc-4c3)c2)[C@H](O)[C@@H](O)[C@@H]1O`, the IC50 in data set [1] came out at 7.9 nM. The Ratio IC50 in [2] is 140.

For `OC[C@H]1O[C@@H](c2cc(Cc3cc4cccccc-4c3)ccc2Cl)[C@H](O)[C@@H](O)[C@@H]1O`, the IC50 in data set [1] is 70 nM. In data set [2], the Ratio IC50 was found to be 200.

As to `OC[C@H]1O[C@@H](c2cccc(Cc3ccc4cccc-4cc3)c2)[C@H](O)[C@@H](O)[C@@H]1O`, the Ratio IC50 in data set [2] was found to be 230.

Take `CC(=O)c1c(Cc2cccc([C@@H]3O[C@H](CO)[C@@H](O)[C@H](O)[C@H]3O)c2)cc2cccccc1-2`: in data set [1], the IC50 is 12000 nM. In data set [2], the Ratio IC50 is more than 0.8.

As for `Cc1cc(Cc2cccc([C@@H]3O[C@H](CO)[C@@H](O)[C@H](O)[C@H]3O)c2)c2cccccc1-2`, in data set [1], the IC50 turned out to be 44000 nM.

Take `CCc1c(Cc2cccc([C@@H]3O[C@H](CO)[C@@H](O)[C@H](O)[C@H]3O)c2)cc2cccccc1-2`: the half-maximal inhibitory concentration (IC50) in [1] was 5200 nM. Moreover, the Ratio IC50 in data set [2] was more than 1.9.

The values above are taken from ChEMBL document CHEMBL2396571, “Synthesis and biological evaluation of C-glucosides with azulene rings as selective SGLT2 inhibitors for the treatment of type 2 diabetes mellitus: discovery of YM543” (Bioorg Med Chem, 2013).
